Source: PubChem (several laboratories)
An excerpt weighted towards active compounds, which were near 2.5% of everything screened.
Platelet DG rel – modulates dense granule release in human platelets | human platelet-rich plasma, SFLLRN dense granule ATP release, luminescence | inhibition, %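 (compounds screened at 7.5 µM in platelet-rich plasma)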 | 0.22% of 300,000 active | AID 1663;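 active means mean replicate score, as percent of positive control, at or above 50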
TRPC6 act – mouse TRPC6 channel activation | Q61143 | HEK293-TRPC6 membrane potential dye fluorescence; active compounds read high | B-score at 10 µM | 0.13% of 310,000 active | AID 2550;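 active means B-score of the integrated fluorescence ratio above library mean plus 3 SD, and starting fluorescence ratio within library mean plus 5 SD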;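 further: higher score means more depolarization so channel activation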
Target sequence (Q61143 whole entry, looked up): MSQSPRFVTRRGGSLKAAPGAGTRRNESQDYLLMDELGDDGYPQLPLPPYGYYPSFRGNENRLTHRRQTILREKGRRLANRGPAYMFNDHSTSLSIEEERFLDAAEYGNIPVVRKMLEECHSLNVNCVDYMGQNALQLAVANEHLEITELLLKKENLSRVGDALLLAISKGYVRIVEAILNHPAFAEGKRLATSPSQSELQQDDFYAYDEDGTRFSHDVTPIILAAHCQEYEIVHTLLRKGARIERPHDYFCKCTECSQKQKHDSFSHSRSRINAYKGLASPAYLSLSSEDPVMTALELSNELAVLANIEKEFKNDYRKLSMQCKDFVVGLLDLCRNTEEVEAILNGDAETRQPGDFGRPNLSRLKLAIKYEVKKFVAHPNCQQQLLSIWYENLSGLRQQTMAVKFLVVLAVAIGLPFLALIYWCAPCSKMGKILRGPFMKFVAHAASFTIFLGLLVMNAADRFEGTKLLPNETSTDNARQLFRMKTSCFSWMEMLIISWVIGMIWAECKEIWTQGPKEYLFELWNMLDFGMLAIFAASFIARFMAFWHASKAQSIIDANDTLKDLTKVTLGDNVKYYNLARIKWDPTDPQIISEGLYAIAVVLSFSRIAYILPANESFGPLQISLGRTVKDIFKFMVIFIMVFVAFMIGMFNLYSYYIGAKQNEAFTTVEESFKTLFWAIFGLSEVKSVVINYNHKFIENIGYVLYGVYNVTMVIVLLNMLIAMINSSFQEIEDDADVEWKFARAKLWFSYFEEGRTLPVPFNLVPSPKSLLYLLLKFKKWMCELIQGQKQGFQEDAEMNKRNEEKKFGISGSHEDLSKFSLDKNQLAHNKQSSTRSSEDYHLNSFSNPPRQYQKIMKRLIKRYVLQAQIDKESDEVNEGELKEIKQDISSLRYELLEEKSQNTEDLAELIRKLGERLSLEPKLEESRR
TRPC4 inh – blocks the mouse TRPC4 cation channel; B-score at 10 µM; HEK293 TRPC4beta/mu-opioid, DAMGO-evoked Fluo4 calcium flux; active compounds read low; Q9QUQ5; 0.39% of 300,000 active;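 active means B-score over 3 SD under the library average, no early fluorescence shift, positive overall ratio signal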
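Material: HEK293 cells with stable TRPC4beta plus mu-opioid receptor expression / Probe or stimulus: DAMGO in two steps, submaximal then maximal / Compound: single concentration per test compound / Technique: kinetic Fluo4 fluorescence imaging of calcium influx / Read-out: per-well B score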
TRPC4 agonist – activators of mouse TRPC4 channel | 0.49% of 310,000 active | HEK293 TRPC4beta/mu-opioid, Fluo4 calcium fluorescence; active compounds read high | B-score at 10 µM;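 active means B-score above 5 SD of library B-scores, and initial fluorescence ratio not above library mean plus 5 SD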;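 further: positive B-score marks a calcium rise read as TRPC4 activation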
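System – HEK293 cells stably co-expressing mouse TRPC4beta and mu-opioid receptor · Signal – Fluo4 calcium-sensitive dye fluorescence, kinetic, 1 Hz baseline · Benchmarks – buffer (low) and maximal DAMGO (high) · Read-out – B score of integrated fluorescence ratio per well · Incubation – dye loading 45 min room temperature, 110 s kinetic read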
TRPC4 potent – allosterically enhances the mouse TRPC4 cation channel; Q9QUQ5; HEK293 TRPC4beta/mu-opioid, DAMGO EC20, Fluo-4 Ca2+ flux; active compounds read high; B-score at 10 µM; 0.42% of 310,000 active;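 active means B-score of calcium response area above 5 SD of library B-scores, with initial fluorescence ratio within 5 SD of library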;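 further: B-score of integrated fluorescence ratio over time as area under calcium response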
TRPC6 inh – inhibitors of mouse TRPC6 channel; Q61143; HEK293-TRPC6, membrane potential dye, ACh-evoked depolarization; active compounds read low; B-score at 10 µM; 1.1% of 310,000 active;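 active means B-score under library mean minus 3 SD, initial fluorescence not abnormally high, positive integrated signal ratio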;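 further: B-score derived from integrated fluorescence ratio over the kinetic read; more negative B-score means stronger inhibition of depolarization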
TRPC4 sel inh 2 – second selectivity test of TRPC6 inhibitors: effect on mouse TRPC4; shares compounds with TRPC6 inh; HEK293 TRPC4/MOR, membrane potential dye fluorescence; channel activated by saturating DAMGO dose; 42% of 920 active; inhibition, % at 10 µM;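 active means compounds whose fluorescence signal differed from control wells by over 3 SD, either direction, in both duplicate plates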
TRPC4 spec – selectivity of TRPC6 inhibitors: effect on mouse TRPC4; shares compounds with TRPC6 inh; HEK293 TRPC4/mu-opioid, membrane potential fluorescence; activity change, negative = inhibition, % at 10 µM; 61% of 920 active; AID 2777;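 active means rise or fall in signal beyond 3 SD of buffer-only wells in both replicate plates, either sign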;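 further: integrated kinetic ratio of fluorescence range over baseline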
HEK293 MPD ctr 2-1 – second counter-screen for TRPC6 inhibitors: parental HEK293 cells; shares compounds with TRPC6 inh; parental HEK293 membrane potential dye fluorescence; maximal acetylcholine challenge after compound addition; signal change vs control, % at 10 µM; 31% of 920 active;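 active means membrane potential signal moving either way by over 3 SD of the maximum-effect control, in both duplicate plates, meaning non-specific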
HEK293 MPD ctr-1 – counter-screen for TRPC6 inhibitors: effect in parental HEK293 cells; 60% of 920 active; AID 2780; membrane potential signal change, % at 10 µM; shares compounds with TRPC6 inh; parental HEK293 membrane potential dye fluorescence;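 active means membrane potential signal shifting up or down by more than 3 SD of buffer-only wells, on both duplicate plates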
HEK293 MPD ctr-2 – counter-screen for TRPC6 modulators: effect in parental HEK293 cells; shares compounds with TRPC6 inh; membrane potential dye fluorescence; membrane potential signal change, % at 10 µM; 51% of 2,400 active; AID 488924;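 active means membrane potential signal moves up or down beyond 5 SD from buffer-only wells, on both duplicate plates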
HEK293 MPD ctr 2-2 – parental HEK293 nonspecific activity of TRPC6 modulators, second screen. 14% of 2,400 active. inhibition, % at 10 µM. membrane potential dye fluorescence; after compound, maximal acetylcholine stimulation. shares compounds with TRPC6 inh. AID 488926;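 active means membrane potential signal drops by more than 5 SD from the mean control signal, in both duplicate plates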;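 further: plate controls were acetylcholine ECmax control wells for no effect and buffer only wells for full effect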
TRPC4/MOR mod – mouse TRPC4 off-target activity of TRPC6 modulators; shares compounds with TRPC6 inh; HEK293 TRPC4/mu-opioid, membrane potential fluorescence; percent change from control (negative = decrease, positive = increase), % at 10 µM; 69% of 2,400 active; AID 488927;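 active means membrane potential signal moved up or down beyond 5 SD of buffer control wells, in both duplicate plates, actives on both sides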;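 further: plate controls were assay buffer wells for no effect and DAMGO maximal-effect wells for full effect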
TRPC4 ctr inh 2 – mouse TRPC4 off-target activity of TRPC6 modulators, second screen | 55% of 2,400 active | shares compounds with TRPC6 inh | AID 488928 | HEK293 TRPC4/mu-opioid, membrane potential dye fluorescence; stimulated with maximal-effect DAMGO | inhibition, % at 10 µM;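 active means drop in membrane potential signal beyond 5 SD of the control wells in both duplicate plates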;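 further: TRPC4 counter screen for TRPC6 hits run under conditions tuned for TRPC6 not TRPC4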
TRPC6 block conf – confirmation of mouse TRPC6 inhibitors. shares compounds with TRPC6 inh. HEK293-TRPC6, membrane potential dye, ACh-evoked depolarization. inhibition, % at 10 µM. 43% of 3,300 active;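 active means fluorescence ratio falls more than 5 SD below the full-stimulation control mean, in both duplicate runs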;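 further: integrated fluorescence ratio of peak minus minimum over baseline after agonist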
TRPC6 act conf – confirmation of mouse TRPC6 activators. HEK293-TRPC6 membrane potential dye fluorescence, FDSS. 11% of 2,800 active. activation, % at 10 µM. shares compounds with TRPC6 inh;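 active means ratio signal rise beyond 5 SD above unstimulated control wells' mean, seen in both duplicate runs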;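 further: plate controls were buffer EC0 wells for no effect and acetylcholine ECmax response for full effect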
* = called active by the depositor; i = inactive; nt = not tested or not shown.

SMILES | Platelet DG rel | TRPC6 act | TRPC4 inh | TRPC4 agonist | TRPC4 potent | TRPC6 inh | HEK293 MPD ctr-2 | HEK293 MPD ctr 2-2 | TRPC4/MOR mod | TRPC4 ctr inh 2 | TRPC6 block conf | TRPC6 act conf | others
CCn1cc(/C=N\NC(=O)c2ccc(Cl)cc2)cn1 | 11.5 | i | i | i | i | i | nt | nt | nt | nt | nt | nt
CCOC(=O)c1cnc2c(cnn2C)c1NCCCN(C)C | -0.8 | i | i | i | i | i | nt | nt | nt | nt | nt | nt
Cc1cccn2c(=O)c3cc(C(=O)NCCN4CCOCC4)c(=N)n(Cc4ccc(F)cc4)c3nc12 | 8.1 | i | i | i | i | -5.59* | i | 93.5%* | i | i | i | i
O=C(O)c1ccccc1Nc1cc(Cl)c2nonc2c1[N+](=O)[O-] | -1.0 | i | i | i | i | i | nt | nt | nt | nt | nt | nt
Cc1nn(C(C)C(=O)N2CCN(c3ccccn3)CC2)c(=O)c2cc3occc3n12 (stereo unspecified) | 27.1 | i | i | i | i | i | nt | nt | nt | nt | nt | nt
N=c1c(C(=O)NCCN2CCOCC2)cc2c(=O)n3ccccc3nc2n1CCc1ccccc1 | -14.3 | i | i | i | i | -7.84* | nt | nt | nt | nt | 99.0%* | i | TRPC4 sel inh 2=64.0%*;TRPC4 spec=-19.7%*;HEK293 MPD ctr 2-1=-78.0%*;HEK293 MPD ctr-1=-245.5%*
COc1ccc(-n2c(-c3ccc(Cl)cc3)c[n+]3c2CCc2ccccc2-3)cc1 | -4.9 | i | i | i | i | -5.1* | -123.0%* | i | -17.0%* | 42.5%* | i | i
CCCCn1c(NCc2ccc3c(c2)OCO3)nc2ccccc21 | -0.5 | i | i | i | i | -5.25* | i | i | i | 88.5%* | 40.0%* | i
O=C(c1ccc([N+](=O)[O-])cc1)N(Cc1ccc(Cl)cc1)N1C(=O)CCCC1=O | -9.9 | 16.7* | i | 47* | i | -16.1* | 390.0%* | 159.0%* | 49.5%* | 45.0%* | 80.5%* | 122.0%*
CCN1CCN(CCCNC(=O)c2ccc3c(c2)N(Cc2ccc(C)cc2)CCS3)CC1 | 4.9 | i | i | i | i | -5.17* | i | i | i | 74.0%* | 57.0%* | i
COc1cc(CN(C(=O)c2cccs2)C2CCS(=O)(=O)C2)cc(OC)c1OC (stereo unspecified) | -1.3 | i | i | i | i | i | nt | nt | nt | nt | nt | nt
CN(C)C(=O)c1c2c(nc3ccccc13)-c1ccccc1CC2 | -0.3 | i | i | i | i | -5.73* | i | i | i | i | i | i
Cc1ccc(C(=O)c2ccccc2C(=O)OCC(=O)Nc2cccc([N+](=O)[O-])c2)cc1 | -17.4 | i | i | i | i | -6.49* | i | i | i | i | i | i
Cc1sc(NC(=O)c2ccccc2)c(C(=O)NCCN(C)C)c1C | -3.7 | i | i | 148* | i | -11.4* | -161.0%* | i | -31.0%* | 74.0%* | 62.0%* | i
CCCC(=O)NC(=S)Nc1ccc(S(=O)(=O)Nc2ccc(OCC)cc2)cc1 | -6.2 | i | i | i | i | i | nt | nt | nt | nt | nt | nt
O=C(c1ccc(F)cc1)N1CCN(c2cc(N3CCCCC3)c(F)cc2[N+](=O)[O-])CC1 | -10.0 | i | nt | i | i | -10.1* | nt | nt | nt | nt | i | i | TRPC4 sel inh 2=i;TRPC4 spec=i;HEK293 MPD ctr 2-1=i;HEK293 MPD ctr-1=i
Cc1ccc(NC(=O)CN(C)C(=O)Cn2ccsc2=N)cc1 | -0.3 | i | i | i | i | i | nt | nt | nt | nt | nt | nt
COc1cc(S(=O)(=O)N2CCN(c3ccccc3F)CC2)ccc1Cl | 5.2 | i | i | i | i | -5.01* | i | i | i | i | i | i
COc1ccc(CNC(=O)c2cc3c(=O)n4cccc(C)c4nc3n(CC3CCCO3)c2=N)cc1 (stereo unspecified) | -11.1 | i | i | i | i | i | nt | nt | nt | nt | nt | nt
c1ccc(-c2nc(NCCCn3ccnc3)c3ccccc3n2)cc1 | -3.2 | i | i | i | i | -5.19* | -220.5%* | i | -49.5%* | 71.5%* | 61.0%* | i
COc1ccc(/C=C(/NC(=O)/C=C/c2ccccc2)C(=O)N2CCOCC2)cc1 | 1.9 | i | i | i | i | -5.84* | i | i | i | i | 41.5%* | i
Cc1nnc(C)c2c(C)n(C(C)c3ccccc3)c(C)c12 (stereo unspecified) | -1.1 | i | i | i | i | i | nt | nt | nt | nt | nt | nt
Cc1cccc(C)c1NC(=O)N1CCN(c2nc3ccccc3s2)CC1 | -0.5 | i | i | i | i | i | nt | nt | nt | nt | nt | nt
Nc1nc(Nc2ccc(Cl)cc2)nc2ccccc12 | 72.5* | i | i | i | i | -11.6* | -163.0%* | 89.5%* | -36.5%* | 88.0%* | 84.0%* | i
COc1ccc2cc(C(=O)NCCCN3CCCC3=O)[nH]c2c1 | -1.2 | i | i | i | i | i | nt | nt | nt | nt | nt | nt
